ChEMBL document CHEMBL4304771, “Design, synthesis and biological activity of N-(2-phenoxy)ethyl imidazo[1,2-a]pyridine-3-carboxamides as new antitubercular agents” (Eur J Med Chem, 2019)
≈ marks a conversion by molar mass, not a printed value.

How the values were obtained:
[1] = tested on: Mycobacterium tuberculosis; assay: Antitubercular activity against multidrug resistant Mycobacterium tuberculosis isolate 11168 assessed as parasite growth inhibition measured after 7 days incubation by microplate alamar blue assay; format: functional; conditions: isolate 11168, 168 h
How it was run: (§1)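 Strains grown to late log phase in 7H9 with 0.2% glycerol, 0.05% Tween 80 and 10% ADC. Cells washed, resuspended in PBS, filtered (8 µm) and frozen at -80 °C. Two-fold compound dilutions, 2 × 10⁵ CFU per well, 37 °C for 7 days. Tween 80 and Alamar blue then added for 16-24 h; fluorescence read at ex 530/em 590 nm. MIC = lowest concentration giving ≥90% fluorescence reduction versus mean of bacterium-only controls.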

[2] = tested on: Mycobacterium tuberculosis; assay: Antitubercular activity against multidrug resistant Mycobacterium tuberculosis isolate 9160 assessed as parasite growth inhibition measured after 7 days incubation by microplate alamar blue assay; format: functional; conditions: isolate 9160, 168 h; how it was run: as §1

Row | SMILES | MIC [1] [µg/mL] | MIC [2] [µg/mL]
1 | CCc1nc2ccc(Br)cn2c1C(=O)NCCOc1ccc(N2CCC(C(F)(F)F)CC2)cc1 | < 0.016 | 0.13 (≈ 0.241 µM)
2 | CCc1nc2ccc(Cl)cn2c1C(=O)NCCOc1ccc(Br)cc1 | 0.063 (≈ 0.149 µM) | 0.311 (≈ 0.736 µM)
3 | COc1ccc(OCCNC(=O)c2c(C3CC3)nc3ccc(C)cn23)cc1 | < 0.016 | 0.429 (≈ 1.17 µM)
4 | CCc1nc2ccc(Cl)cn2c1C(=O)NCCOc1ccc(Cl)cc1 | 0.25 (≈ 0.661 µM) | 1 (≈ 2.64 µM)
5 | COc1ccc2nc(C)c(C(=O)NCCOc3ccc(N4CCC(C(F)(F)F)CC4)cc3)n2c1 | < 0.016 | 0.111 (≈ 0.233 µM)
6 | CCc1nc2ccc(Br)cn2c1C(=O)NCCOc1ccc(N2CC3CCCCC3C2)cc1 (stereo unspecified) | < 0.016 | 0.032 (≈ 0.0626 µM)
7 | CCc1nc2ccc(Br)cn2c1C(=O)NCCOc1ccc(N2CCCCC2)cc1 | < 0.016 | < 0.016
8 | CCc1nc2ccc(C)cn2c1C(=O)NCCOc1ccc(OC)cc1 | < 0.016 | 0.394 (≈ 1.11 µM)
9 | CCc1nc2ccc(Cl)cn2c1C(=O)NCCOc1ccc(N(C)C)cc1 | < 0.016 | 0.225 (≈ 0.582 µM)
10 | CCc1nc2ccc(Cl)cn2c1C(=O)NCCOc1ccc(N2CCN(c3ccc(F)cc3)CC2)cc1 | < 0.016 | 0.016 (≈ 0.0306 µM)
11 | COc1ccc2nc(C)c(C(=O)NCCOc3ccc(N4CC5CCCCC5C4)cc3)n2c1 (stereo unspecified) | < 0.016 | < 0.016
12 | CCc1nc2ccc(Br)cn2c1C(=O)NCCOc1ccc(Br)cc1 | 0.125 (≈ 0.268 µM) | 0.449 (≈ 0.961 µM)
13 | CCc1nc2ccc(C)cn2c1C(=O)NCCOc1ccc(N2CC3CCCCC3C2)cc1 (stereo unspecified) | < 0.016 | 0.024 (≈ 0.0537 µM)
14 | COc1ccc2nc(C)c(C(=O)NCCOc3ccc(Br)cc3)n2c1 | 0.125 (≈ 0.309 µM) | 0.5 (≈ 1.24 µM)
15 | NNC(=O)c1ccncc1 [ISONIAZID] | > 40 | > 40
16 | O=c1nc(N2CCN(CC3CCCCC3)CC2)sc2c([N+](=O)[O-])cc(C(F)(F)F)cc12 [MACOZINONE] | 0.116 (≈ 0.254 µM) | 0.232 (≈ 0.508 µM)
17 | CO[C@H]1/C=C/O[C@@]2(C)Oc3c(C)c(O)c4c(O)c(c(/C=N/N5CCN(C)CC5)c(O)c4c3C2=O)NC(=O)/C(C)=C\C=C\[C@H](C)[C@H](O)[C@@H](C)[C@@H](O)[C@@H](C)[C@H](OC(C)=O)[C@@H]1C [RIFAMPIN] | 36.9 (≈ 44.8 µM) | 38.6 (≈ 47 µM)
18 | CCc1nc2ccc(Cl)cn2c1C(=O)NCc1ccc(N2CCC(c3ccc(OC(F)(F)F)cc3)CC2)cc1 [TELACEBEC] | < 0.016 | 0.057 (≈ 0.102 µM)
